Measured values taken from ChEMBL document CHEMBL3232844, “Synthesis and structure activity relationships of schweinfurthin indoles” (2014).

Tests used:
Type in all cases: functional
NCI-H226 = experiment: Cytotoxicity against human NCI-H226 cells
Outline: (§1)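 Tested in a 60-cell-line human tumor panel screen; the read-out is growth inhibition, reported as GI50 for each cell line.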

NCI-H460 = experiment: Cytotoxicity against human NCI-H460 cells; outline: as §1
HT-29 = experiment: Cytotoxicity against human HT-29 cells; outline: as §1
TK-10 = experiment: Cytotoxicity against human TK10 cells
Outline: (§2)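 Cell line run as part of the 60-cell-line screening panel; growth inhibition was reported as a GI50 for each line.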

SK-OV-3 = experiment: Cytotoxicity against human SKOV3 cells; outline: as §1
M14 = experiment: Cytotoxicity against human M14 cells; outline: as §1
SF-539 = experiment: Cytotoxicity against human SF539 cells; outline: as §1
U-251 = experiment: Cytotoxicity against human U251 cells; outline: as §2
CCRF-CEM = experiment: Cytotoxicity against human CCRF-CEM cells
SF-295 = experiment: Cytotoxicity against human SF295 cells; outline: as §1
[1] = Cytotoxicity against human NCI-ADR-RES cells; outline: as §1
HCC 2998 = experiment: Cytotoxicity against human HCC2998 cells; outline: as §1
SK-MEL-5 = experiment: Cytotoxicity against human SK-MEL-5 cells; outline: as §1
MOLT-4 = experiment: Cytotoxicity against human MOLT4 cells; outline: as §1
MDA-MB-468 = experiment: Cytotoxicity against human MDA-MB-468 cells; outline: as §1
ACHN = experiment: Cytotoxicity against human ACHN cells; outline: as §1
T47D = experiment: Cytotoxicity against human T47D cells; outline: as §2
[2] = Cytotoxicity against human UACC62 cells; outline: as §2
COLO 205 = experiment: Cytotoxicity against human COLO205 cells; outline: as §1
DU-145 = experiment: Cytotoxicity against human DU145 cells; outline: as §1
[3] = Cytotoxicity against human OVCAR8 cells; outline: as §1
[4] = Cytotoxicity against human OVCAR4 cells; outline: as §1
[5] = read-out: pLC50 (the source's name) (converted)

## COc1cc(/C=C/c2cc(O)c3c(c2)C[C@@H]2C(C)(C)[C@H](O)CC[C@@]2(C)O3)cc2[nH]cc(CC=C(C)C)c12
NCI-H226
  GI50: 8.32 µM
NCI-H226; [5]
  CC50: 72.4 µM
NCI-H226; read-out: pTGI (converted)
  TGI: 33.1 µM
NCI-H460
  GI50: 0.209 µM
NCI-H460; [5]
  CC50: 66.1 µM
NCI-H460; read-out: pTGI (converted)
  TGI: 26.9 µM
HT-29
  GI50: 0.832 µM
HT-29; [5]
  CC50: 21.4 µM
HT-29; read-out: pTGI (converted)
  TGI: 5.37 µM
TK-10
  GI50: 8.32 µM
  LC50: 69.2 µM
TK-10; read-out: pTGI (converted)
  TGI: 40.7 µM
SK-OV-3
  GI50: 4.68 µM
  LC50: 77.6 µM
SK-OV-3; read-out: pTGI (converted)
  TGI: 39.8 µM
M14
  GI50: 0.537 µM
M14; [5]
  CC50: 64.6 µM
M14; read-out: pTGI (converted)
  TGI: 32.4 µM
SF-539
  GI50: 0.01 µM
SF-539; [5]
  CC50: 24.5 µM
SF-539; read-out: pTGI (converted)
  TGI: 4.47 µM
U-251
  GI50: 0.01 µM
U-251; [5]
  CC50: 60.3 µM
U-251; read-out: pTGI (converted)
  TGI: 32.4 µM
CCRF-CEM
  GI50: 0.0871 µM
CCRF-CEM; [5]
  CC50: > 100 µM
CCRF-CEM; read-out: pTGI (converted)
  TGI: 14.8 µM
SF-295; read-out: GI50
  GI50: < 0.023 µM
SF-295; read-out: pGI50 (converted)
  GI50: 0.0234 µM
SF-295; [5]
  CC50: 6.46 µM
SF-295; read-out: pTGI (converted)
  TGI: 0.115 µM
[1]
  GI50: 7.59 µM
[1]; [5]
  CC50: 85.1 µM
[1]; read-out: pTGI (converted)
  TGI: 46.8 µM
HCC 2998
  GI50: 6.03 µM
HCC 2998; [5]
  CC50: 67.6 µM
HCC 2998; read-out: pTGI (converted)
  TGI: 37.2 µM
SK-MEL-5
  GI50: 1.23 µM
SK-MEL-5; [5]
  CC50: 7.08 µM
SK-MEL-5; read-out: pTGI (converted)
  TGI: 2.14 µM
MOLT-4
  GI50: 0.105 µM
MOLT-4; [5]
  CC50: > 100 µM
MOLT-4; read-out: pTGI (converted)
  TGI: 2.57 µM
MDA-MB-468
  GI50: 0.182 µM
  LC50: 67.6 µM
MDA-MB-468; read-out: pTGI (converted)
  TGI: 4.79 µM
ACHN
  GI50: 3.63 µM
  LC50 (concentration killing 50% of cells): 61.7 µM
ACHN; read-out: pTGI (converted)
  TGI: 38 µM
T47D
  GI50: 8.13 µM
T47D; [5]
  CC50: > 100 µM
T47D; read-out: pTGI (converted)
  TGI: 39.8 µM
[2]; UACC-62
  GI50: 0.1 µM
[2]; UACC-62, read-out: pLC50 (the source's name) (converted)
  CC50: 33.9 µM
[2]; UACC-62, read-out: pTGI (converted)
  TGI: 0.955 µM
COLO 205
  GI50: 4.17 µM
COLO 205; [5]
  CC50: 21.4 µM
COLO 205; read-out: pTGI (converted)
  TGI: 9.33 µM
DU-145
  GI50: 5.25 µM
  LC50 (50% lethal concentration): 64.6 µM
DU-145; read-out: pTGI (converted)
  TGI: 39.8 µM
[3]; OVCAR-8
  GI50: 11.5 µM
[3]; OVCAR-8, read-out: pLC50 (the source's name) (converted)
  CC50: 79.4 µM
[3]; OVCAR-8, read-out: pTGI (converted)
  TGI: 47.9 µM
[4]; OVCAR-4
  GI50: 10.7 µM
[4]; OVCAR-4, read-out: pLC50 (the source's name) (converted)
  CC50: 77.6 µM
[4]; OVCAR-4, read-out: pTGI (converted)
  TGI: 47.9 µM
